According to ChEMBL document CHEMBL4330187, “Synthesis of 5-Thio-α-GalCer Analogues with Fluorinated Acyl Chain on Lipid Residue and Their Biological Evaluation” (2019):
Activity calls are given as the source filed them. No cut-off for these calls is given here.

Assays:
[1] = tested on: Mus musculus; assay: Immunomodulatory activity in C57BL/6 mouse assessed as increase in IFN-gamma secretion in serum at 100 ug/kg, ip by ELISA; type: functional, organism-based
Summary of the method: (§1)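 Glycolipid given once i.p. to B6 mice at 100 μg/kg in 0.1 mL vehicle. Serum IL-4 and IFN-γ followed over time after injection, three mice per group, each serum sampled individually. IFN-γ/IL-4 selectivity expressed two ways: ratio of areas under the time–concentration curves, and ratio of peak (maximum) production.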

[2] = tested on: Mus musculus; assay: Immunomodulatory activity in C57BL/6 mouse assessed as increase in IL-4 secretion in serum at 100 ug/kg, ip by ELISA; type: functional, organism-based; summary of the method: as §1
[3] = tested on: Mus musculus; assay: Immunomodulatory activity in C57BL/6 mouse assessed as serum IFNgamma/IL-4 maximum productivity ratio at 100 ug/kg, ip by ELISA; type: functional; summary of the method: as §1
[4] = tested on: Mus musculus; assay: Immunomodulatory activity in C57BL/6 mouse assessed as serum IFNgamma/IL-4 AUC ratio at 100 ug/kg, ip by ELISA; type: functional; summary of the method: as §1
[5] = tested on: Mus musculus; assay: Immunomodulatory activity in C57BL/6 mouse assessed as increase in IL-4 secretion in serum at 100 ug/kg, ip after 3 hrs by ELISA; type: functional, organism-based; summary of the method: as §1

Row | Compound | Activity [1] | Activity [2] | Ratio [3] | Ratio [4] | Activity [5]
1 | CCCCCCCCCCCCCC[C@@H](O)[C@@H](O)[C@H](CO[C@H]1O[C@H](CO)[C@H](O)[C@H](O)[C@H]1O)NC(=O)C(F)(F)C(F)(F)C(F)(F)C(F)(F)C(F)(F)C(F)(F)C(F)(F)C(F)(F)C(F)(F)C(F)(F)C(F)(F)C(F)(F)C(F)(F)F | inactive | inactive |  |  | 
2 | CCCCCCCCCCCCCC[C@@H](O)[C@@H](O)[C@H](CO[C@H]1O[C@H](CO)[C@H](O)[C@H](O)[C@H]1O)NC(=O)C(F)(F)C(F)(F)C(F)(F)C(F)(F)C(F)(F)C(F)(F)C(F)(F)F |  |  | 3.4 | 5.8 | 
3 | CCCCCCCCCCCCCC[C@@H](O)[C@@H](O)[C@H](CO[C@H]1S[C@H](CO)[C@H](O)[C@H](O)[C@H]1O)NC(=O)C(F)(F)C(F)(F)C(F)(F)C(F)(F)C(F)(F)C(F)(F)C(F)(F)F |  |  | 9 | 26.7 | 
4 | CCCCCCCCCCCCCC[C@@H](O)[C@@H](O)[C@H](CO[C@H]1O[C@H](CO)[C@H](O)[C@H](O)[C@H]1O)NC(=O)CCCCCCC(F)(F)F | inactive | inactive |  |  | 
5 | CCCCCCCCCCCCCC[C@@H](O)[C@@H](O)[C@H](CO[C@H]1S[C@H](CO)[C@H](O)[C@H](O)[C@H]1O)NC(=O)CCCCCCC(F)(F)F | inactive | inactive |  |  | 
6 | CCCCCCCCCCCCCCCCCCCCCCCCCC(=O)N[C@@H](CO[C@H]1O[C@H](CO)[C@H](O)[C@H](O)[C@H]1O)[C@H](O)[C@H](O)CCCCCCCCCCCCCC [RGI-7000] | Active |  | 2.8 | 12.1 | Active
7 | CCCCCCCCCCCCCC[C@@H](O)[C@@H](O)[C@H](CO[C@H]1S[C@H](CO)[C@H](O)[C@H](O)[C@H]1O)NC(=O)C(F)(F)C(F)(F)C(F)(F)C(F)(F)C(F)(F)C(F)(F)C(F)(F)C(F)(F)C(F)(F)C(F)(F)C(F)(F)C(F)(F)C(F)(F)F |  |  | 0.59 | 0.58 | 
